According to ChEMBL document CHEMBL1130109, “Novel 99mTc aminobisthiolato/monothiolato "3 + 1" mixed ligand complexes: structure-activity relationships and preliminary in vivo validation as brain blood flow imaging agents” (J Med Chem, 1997):
Several values for one entry are separate records, joined by “and”; a condition that tells them apart may be missing. Equal entries are not always repeated.

Tests used:
[1] = species on record: Mus musculus; assay: Percentage biodistribution in mouse brain, 60 minutes post injection; assay type: ADME, organism-based; settings: in vivo, 1 h
How it was run: (§1)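 Male Swiss Albino mice (19–34g, at least five per group) were injected in the tail vein with HPLC-purified 99mTc complex in 50% methanol (0.1 mL, 2–3 μCi). Killed by cardiectomy under slight ether anesthesia at 5, 10, 30 or 60 min. Organs were excised, weighed and γ-counted against standards of 1% injected dose, as % ID/organ. Bladder plus excreted urine was not weighed. Stomach and intestines were not emptied.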

[2] = species on record: Mus musculus; assay: Percentage biodistribution in mouse blood, 10 minutes post injection; assay type: ADME, organism-based; settings: in vivo
How it was run: (§2)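 Mice (Swiss Albino males, 19–34g, ≥5/group) received tail-vein HPLC-purified 99mTc complex (0.1 mL, 2–3 μCi, 50% methanol) and were killed by cardiectomy under ether at set times. Blood % ID was computed from measured activity and sample weight, with blood taken as 7% of body weight, against 1%-dose standards.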

[3] = species on record: Mus musculus; assay: Percentage biodistribution in mouse brain, 10 minutes post injection; assay type: ADME, organism-based; settings: in vivo; how it was run: as §1
[4] = species on record: Mus musculus; assay: Percentage biodistribution in mouse stomach; assay type: ADME, organism-based; settings: in vivo; how it was run: as §1
[5] = species on record: Mus musculus; assay: Percentage biodistribution in mouse heart, 60 minutes post injection; assay type: ADME, organism-based; settings: in vivo, 1 h; how it was run: as §1
[6] = species on record: Mus musculus; assay: Percentage biodistribution in mouse liver, 30 minutes of post injection; assay type: ADME, organism-based; settings: in vivo, 0.5 h; how it was run: as §1
[7] = species on record: Mus musculus; assay: Percentage biodistribution in mouse brain, 5 minutes post injection; assay type: ADME, organism-based; settings: in vivo; how it was run: as §1
[8] = species on record: Mus musculus; assay: Percentage biodistribution in mouse heart, 30 minutes post injection; assay type: ADME, organism-based; settings: in vivo, 0.5 h; how it was run: as §1
[9] = species on record: Mus musculus; assay: Biodistribution in mice lungs at 60 min of post injection; assay type: ADME, organism-based, Lung; settings: in vivo, 1 h; how it was run: as §1
[10] = species on record: Mus musculus; assay: Percentage biodistribution in mousee lung, 5 minutes post injection; assay type: ADME, organism-based; settings: in vivo; how it was run: as §1
[11] = species on record: Mus musculus; assay: Percentage biodistribution in mouse spleen; assay type: ADME, organism-based; settings: in vivo; how it was run: as §1
[12] = species on record: Mus musculus; assay: Biodistribution in mice lungs at 10 min of post injection; assay type: ADME, organism-based, Lung; settings: in vivo; how it was run: as §1
[13] = species on record: Mus musculus; assay: Percentage biodistribution in mouse liver, 10 minutes post injection; assay type: ADME, organism-based; settings: in vivo; how it was run: as §1
[14] = species on record: Mus musculus; assay: Percentage biodistribution in mouse blood, 60 minutes post injection; assay type: ADME, organism-based; settings: in vivo, 1 h; how it was run: as §2
[15] = species on record: Mus musculus; assay: Percentage biodistribution in mouse liver, 5 minutes post injection; assay type: ADME, organism-based; settings: in vivo; how it was run: as §1
[16] = species on record: Mus musculus; assay: Percentage biodistribution in mouse intestine, 5 minutes post injection; assay type: ADME, organism-based; settings: in vivo; how it was run: as §1
[17] = species on record: Mus musculus; assay: Percentage biodistribution in mouse blood, 30 minutes post injection; assay type: ADME, organism-based; settings: in vivo, 0.5 h; how it was run: as §2
[18] = species on record: Mus musculus; assay: Percentage biodistribution in mouse intestine, 30 minutes post injection; assay type: ADME, organism-based; settings: in vivo, 0.5 h; how it was run: as §1
[19] = species on record: Mus musculus; assay: Biodistribution in mice bladder plus excreted urine was determined; assay type: ADME, organism-based; settings: in vivo; how it was run: as §1
[20] = species on record: Mus musculus; assay: Percentage biodistribution in mouse heart, 5 minutes post injection; assay type: ADME, organism-based; settings: in vivo; how it was run: as §1
[21] = species on record: Mus musculus; assay: Percentage biodistribution in mouse lung, 30 minutes post injection; assay type: ADME, organism-based; settings: in vivo, 0.5 h; how it was run: as §1
[22] = species on record: Mus musculus; assay: Percentage biodistribution in mouse intestine, 10 minutes post injection; assay type: ADME, organism-based; settings: in vivo; how it was run: as §1
[23] = Partition coefficient (logD7.4); assay type: physicochemical; settings: octanol/water, pH 7.4
How it was run: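 HPLC-purified 99mTc complex (0.1 mL) was added to 2 mL each of 1-octanol and 0.125 M phosphate buffer, pH 7.4. The mix was vortexed and centrifuged at 5000 rpm for 5 min. Three 0.2 mL samples per layer were γ-counted. Mean cpm/mL of octanol was divided by that of buffer.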

[24] = species on record: Mus musculus; assay: Percentage biodistribution in mouse intestine, 60 minutes post injection; assay type: ADME, organism-based; settings: in vivo, 1 h; how it was run: as §1
[25] = species on record: Mus musculus; assay: Percentage biodistribution in mouse heart, 10 minutes post injection; assay type: ADME, organism-based; settings: in vivo; how it was run: as §1
[26] = species on record: Mus musculus; assay: Biodistribution in mice liver at 60 minutes of post injection; assay type: ADME, organism-based; settings: in vivo, 1 h; how it was run: as §1
[27] = species on record: Mus musculus; assay: Percentage biodistribution in mouse blood, 5 minutes post injection; assay type: ADME, organism-based; settings: in vivo; how it was run: as §2
[28] = species on record: Mus musculus; assay: Percentage biodistribution in mouse brain, 30 minutes post injection; assay type: ADME, organism-based; settings: in vivo, 0.5 h; how it was run: as §1
[29] = % ID/gram in brain divided by %ID/gram in blood at 10 minutes.; assay type: functional, tissue-based
How it was run: (§3)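 Male Swiss Albino mice (19–34g, at least five per group) got HPLC-purified 99mTc complex in 50% methanol, 0.1 mL, 2–3 μCi, by tail vein. They were killed by cardiectomy under light ether at 5, 10, 30 or 60 min. % ID/g (% ID/organ ÷ organ weight) of brain was divided by that of blood; blood assumed 7% of body weight.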

[30] = % ID/gram in brain divided by %ID/gram in blood at 5 minutes.; assay type: functional, tissue-based; how it was run: as §3
[31] = Retention ratio is measured as the brain uptake (%ID/organ) at 30 min pi divided by the brain uptake at 5 min pi.; assay type: functional
How it was run: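 Brain % ID/organ in tail-vein-injected male Swiss Albino mice (0.1 mL, 2–3 μCi purified 99mTc complex in 50% methanol; γ-counted after cardiectomy under ether). Mean brain % ID/organ at 30 min pi was divided by the mean at 5 min pi.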

[32] = % ID/gram in brain divided by %ID/gram in blood at 60 minutes.; assay type: functional, tissue-based; how it was run: as §3

[4-methoxythio)phenolato][N,N-bis(2-mercaptoethyl)-N',N'-diethylethylenediamine] oxotechnetium [listing 1 of 2 here]
ID/organ [1]: 1.54% | ID/organ [2]: 1.53% | ID/organ [3]: 2.47% | ID/organ [4]: 2.43% and 2.34% | ID/organ [5]: 0.12% | ID/organ [6]: 27.33% and 25.58% | ID/organ [7]: 2.26% and 3.01% | ID/organ [8]: 0.28% and 0.19% | ID/organ [9]: 1.79% | ID/organ [10]: 11.03% and 15.37% | ID/organ [11]: 0.61% and 0.21% | ID/organ [12]: 9.78% | ID/organ [13]: 14.14% | ID/organ [14]: 1.21% | ID/organ [15]: 17.06% and 10.73% | ID/organ [16]: 9.22% and 8.31% | ID/organ [17]: 5.14% and 1.29% | ID/organ [18]: 21.19% and 18.99% | ID/organ [19]: 2.24% and 6.87% | ID/organ [20]: 0.81% and 0.74% | ID/organ [21]: 3.49% and 3.09% | ID/organ [22]: 9.61% | logD [23]: 2.54 and 2.63 | ID/organ [24]: 33.7% | ID/organ [25]: 0.46% | ID/organ [26]: 35.12% | ID/organ [27]: 6.09% and 2.02% | ID/organ [28]: 0.56% and 1.71%

[4-methoxythio)phenolato][N,N-bis(2-mercaptoethyl)-N',N'-diethylethylenediamine] oxotechnetium [listing 2 of 2 here]
Ratio [29]: 4.71 | Ratio [30]: 1.7 and 4.43 | Retention ratio [31]: 0.25 and 0.57 | Ratio [32]: 4.23
